The subject of data set [1] is Human immunodeficiency virus 1. The experiment in a line: Antiviral activity against HIV1 3B in human MT4 cells assessed as inhibition of viral-induced cytopathic effect by MTT method. It counts as functional, organism-based. To be noted: Human immunodeficiency virus 1, 3B.
Data set [2] in a line: Cytotoxicity against human MT4 cells by MTT assay. It counts as cell-based.
A short description of data set [3]: Selectivity index, ratio of CC50 for human MT4 cells to EC50 for HIV1 3B. To be noted: MT4 cells.
The target in the next data set is Protease (Human immunodeficiency virus 1, UniProt Q9YQ12). The experiment in a line: Inhibition of HIV1 protease. In outline: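 HIV-1 protease (2 µg/mL stock in pH 5.5 acetate buffer) was mixed with test compound (10 nM solution in DMSO) in MES-NaOH buffer, pH 5.5, containing DTT, EDTA and NaCl. The mixture was preincubated 5 min at 37 °C, then started with substrate H-Lys-Ala-Arg-Val-Tyr*Phe(p-NO₂)-Glu-Ala-Nle-NH₂. After 60 min at 37 °C, the reaction was stopped with 1N HCl.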

The target of data set [4] is Protease (Human immunodeficiency virus 1) (UniProt Q9YQ12). The settings on record: at 1 nM.
In data set [5] the test system is Human immunodeficiency virus 1. The experiment in a line: Antiviral activity against HIV1 3B in presence of 10% fetal calf serum and alpha1 acid glycoprotein. It counts as functional, organism-based. To be noted: Human immunodeficiency virus 1, 3B.
Data set [6] deals with Human immunodeficiency virus 1. The experiment in a line: Ratio of EC50 for nelfinavir-resistant HIV1 NL432 to EC50 for wild-type HIV1 NL432. It counts as functional.
The test system of data set [7] is Human immunodeficiency virus 1. The experiment in a line: Antiviral activity against wild type HIV1 NL432. To be noted: Human immunodeficiency virus 1, NL432. It counts as functional, organism-based.
For data set [8], the system named is Human immunodeficiency virus 1. The experiment in a line: Antiviral activity against nelfinavir-resistant HIV1 NL432. The class given is functional, organism-based. The settings on record: Human immunodeficiency virus 1, NL432.
In data set [9] the test system is Human immunodeficiency virus 1. The experiment in a line: microbe, parasite or virus in culture. It counts as functional, organism-based. The settings on record: Human immunodeficiency virus 1, NL432.
Data set [10] relates to Human immunodeficiency virus 1. The experiment in a line: microbe, parasite or virus in culture. The class given is functional, organism-based. To be noted: Human immunodeficiency virus 1, NL432. The source holds these as a separate data set.
For data set [11], the system named is Human immunodeficiency virus 1. The experiment in a line: Antiviral activity against HIV1 3B in presence of 10% fetal calf serum. It counts as functional, organism-based. To be noted: Human immunodeficiency virus 1, 3B.

Protease (Human immunodeficiency virus 1), sequence (Q9YQ12 as listed by the source): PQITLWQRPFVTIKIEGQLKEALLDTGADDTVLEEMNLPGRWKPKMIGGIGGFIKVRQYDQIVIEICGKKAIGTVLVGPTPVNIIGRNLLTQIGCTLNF
Protease, sequence (Q9YQ12 whole entry): as the sequence (Q9YQ12 as listed by the source) above

For `CC(=O)N[C@H](CS(=O)(=O)c1ccc2ccccc2c1)C(=O)N[C@@H](Cc1ccccc1)[C@H](O)C(=O)N1CSC(C)(C)[C@H]1C(=O)NCc1ccccc1C`, the EC50 in data set [1] amounted to 28 nM. The cytotoxic concentration (CC50) in data set [2] was 16000 nM. In addition, the selectivity ratio in data set [3] worked out at 570. Also, the IC50 on Protease came out at 0.086 nM. Moreover, the inhibition in [4] is 96%.
As for `COc1ccc(CSC[C@@H](NC(C)=O)C(=O)N[C@@H](Cc2ccccc2)[C@H](O)C(=O)N2CSC(C)(C)[C@H]2C(=O)NCc2ccccc2C)cc1`, the selectivity ratio in [3] was 1300. Also, in data set [5], the EC50 came out at 89 nM. Further, in data set [6], the “Ratio EC50” value came to 0.14. For the same compound, on Protease, it took 0.18 nM to reach half-maximal inhibition (IC50). In addition, the inhibition in data set [4] was found to be 87%.
Consider `CC(=O)N[C@H](CS(=O)(=O)c1cccc2ccccc12)C(=O)N[C@@H](Cc1ccccc1)[C@H](O)C(=O)N1CSC(C)(C)[C@H]1C(=O)NCc1ccccc1C`, for which the EC50 in [1] was 40 nM. Besides, the CC50 in [2] stood at 16000 nM. For the same compound, in data set [3], the selectivity ratio came to 400. Also, 0.09 nM corresponded to half-maximal inhibition on Protease (IC50). Besides, the inhibition in data set [4] was 97%.
For the compound `CC(=O)N[C@H](COCc1ccccc1)C(=O)N[C@@H](Cc1ccccc1)[C@H](O)C(=O)N1CSC(C)(C)[C@H]1C(=O)NCc1ccccc1C`, the EC50 in data set [1] worked out at 21 nM; in [7], 23 nM; in data set [8], 6.5 nM; in data set [9], 77 nM; in data set [10], 44 nM; in [11], 20 nM. Moreover, the EC50 in data set [5] turned out to be 278 nM. In addition, the CC50 in data set [2] was above 30000 nM. The selectivity ratio in data set [3] was above 1400. The “Ratio EC50” value in data set [6] is 0.28. In addition, on Protease, the concentration for half-maximal inhibition (IC50) is 0.39 nM. Further, the inhibition in data set [4] was determined as 64%.
In the case of `CC(=O)N[C@H](CS(=O)(=O)c1ccc(F)cc1)C(=O)N[C@@H](Cc1ccccc1)[C@H](O)C(=O)N1CSC(C)(C)[C@H]1C(=O)NCc1ccccc1C`, in data set [1], the EC50 was found to be 105 nM. Moreover, the CC50 in [2] is above 28000 nM. In addition, the selectivity ratio in [3] is above 270. Also, the IC50 on Protease came out at 0.27 nM. In addition, in data set [4], the inhibition came to 79%.
Consider `CC(=O)N[C@H](CS(=O)(=O)c1ccc(Cl)cc1)C(=O)N[C@@H](Cc1ccccc1)[C@H](O)C(=O)N1CSC(C)(C)[C@H]1C(=O)NCc1ccccc1C`, for which the EC50 is 47 nM in data set [1]; 88 nM in data set [7]; 9.6 nM in data set [8]; 44 nM in data set [9]; 19 nM in data set [10]; 27 nM in data set [11]. Moreover, the half-maximal effective concentration (EC50) in [5] amounted to 1270 nM. Further, the CC50 in data set [2] amounted to 18000 nM. Also, the selectivity ratio in data set [3] was found to be 380. Also, the “Ratio EC50” value in [6] amounted to 0.11. Inhibition on Protease was half-maximal at 0.22 nM (IC50). This compound came in with an inhibition in [4] of 80%.
Consider `COc1ccc(CSC[C@@H](NS(C)(=O)=O)C(=O)N[C@@H](Cc2ccccc2)[C@H](O)C(=O)N2CSC(C)(C)[C@H]2C(=O)NCc2ccccc2C)cc1`, for which the EC50 in data set [1] is 9.3 nM; in data set [7], 16 nM; in data set [8], 0.67 nM; in data set [9], 20 nM; in data set [10], 23 nM; in data set [11] it was 9.4 nM. Besides, the concentration for a half-maximal effect (EC50) in data set [5] stood at 94 nM. The same compound had a CC50 in data set [2] of 10000 nM. In [3], the selectivity ratio stood at 1100. The “Ratio EC50” value in data set [6] worked out at 0.04. At Protease, this compound displayed an IC50 of 0.26 nM. This compound also registered an inhibition in data set [4] of 77%.
On to `Cc1ccccc1CNC(=O)[C@H]1N(C(=O)[C@@H](O)[C@H](Cc2ccccc2)NC(=O)[C@@H](CS(=O)(=O)c2ccc3ccccc3c2)NS(C)(=O)=O)CSC1(C)C`, for which the concentration giving a half-maximal response (EC50) in data set [1] is 81 nM. In [2], this compound showed a CC50 of 19000 nM. Moreover, the selectivity ratio in data set [3] worked out at 230. Besides, at Protease, the half-inhibitory concentration (IC50) turned out to be 0.09 nM. Moreover, the inhibition in [4] turned out to be 98%.
With `Cc1ccccc1CNC(=O)[C@H]1N(C(=O)[C@@H](O)[C@H](Cc2ccccc2)NC(=O)[C@@H](COCc2ccccc2)NS(C)(=O)=O)CSC1(C)C`, the EC50 amounted to 20 nM in data set [1]; 22 nM in [7]; 2.3 nM in data set [8]; 90 nM in data set [9]; 92 nM in data set [10]; 20 nM in data set [11]. Further, the EC50 in [5] is 90 nM. In addition, in data set [2], the midpoint of cytotoxicity, the CC50, lay at 17000 nM. The selectivity ratio in data set [3] turned out to be 850. Further, the “Ratio EC50” value in data set [6] is 0.1. Moreover, the IC50 against Protease came to 0.56 nM. The compound further showed an inhibition in [4] of 59%.
In the case of `Cc1ccccc1CNC(=O)[C@H]1N(C(=O)[C@@H](O)[C@H](Cc2ccccc2)NC(=O)[C@@H](CS(=O)(=O)c2cccc3ccccc23)NS(C)(=O)=O)CSC1(C)C`, in data set [1], the EC50 stood at 61 nM. In [2], this compound registered a CC50 of 19000 nM. Also, the selectivity ratio in data set [3] was 310. This compound registered an IC50 at Protease of 0.083 nM. Further, the inhibition in data set [4] worked out at 97%.
As to `Cc1ccccc1CNC(=O)[C@H]1N(C(=O)[C@@H](O)[C@H](Cc2ccccc2)NC(=O)[C@@H](CS(=O)(=O)c2ccc(Cl)cc2)NS(C)(=O)=O)CSC1(C)C`, the IC50 on Protease amounted to 0.11 nM. The compound also came in with an inhibition in [4] of 95%.
As to `Cc1ccccc1CNC(=O)[C@H]1N(C(=O)[C@@H](O)[C@H](Cc2ccccc2)NC(=O)[C@@H](CSc2ccc3ccccc3c2)NS(C)(=O)=O)CSC1(C)C`, the EC50 worked out at 13 nM in [1]; 17 nM in data set [7]; 0.8 nM in [8]; 31 nM in data set [9]; 23 nM in [10]; 8 nM in data set [11]. Besides, the EC50 in [5] was 88 nM. Also, in data set [2], the midpoint of cytotoxicity, the CC50, lay at 6100 nM. Besides, the selectivity ratio in [3] is 470. The “Ratio EC50” value in [6] amounted to 0.05. This compound also gave an inhibition in [4] of 67%.

Source of the values: ChEMBL document CHEMBL1150285, “Combination of non-natural D-amino acid derivatives and allophenylnorstatine-dimethylthioproline scaffold in HIV protease inhibitors have high efficacy in mutant HIV” (J Med Chem, 2008).
